Phagocyt inh = inhibitors of macrophage phagocytosis. inhibition, % at 5 µM. AID 1029. hit rate 0.07% among 110,000. J774A.1 macrophage IgG-bead phagocytosis, imaging;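 active = inhibition above the mean of the plate negative controls plus 5 SD, cut at about 13% in these data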;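 also: phagocytic index as fraction of beads internalized from green versus red external bead signal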
Ecoli WT expand = blocks growth of wild type E. coli BW25113; OD600 absorbance; growth inhibition, % at 100 µM; hit rate 0.15% among 98,000;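 active = growth inhibition above about 50% at one test dose, limit read from the data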;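 also: growth measured after 20 h incubation at 37 °C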
Mac1 fbg enh = CD11b/CD18-fibrinogen binding enhancement; hit rate 0.07% among 93,000; K562 CD11b/CD18 adhesion to fibrinogen, ATPlite luminescence; P05107+P11215; activation, % at 10 µM;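 active = 10 µM primary screen giving 50% or more activity, confirmed by 40% or more on retest at that dose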
Target sequence (P05107 whole entry, looked up, other chains not shown): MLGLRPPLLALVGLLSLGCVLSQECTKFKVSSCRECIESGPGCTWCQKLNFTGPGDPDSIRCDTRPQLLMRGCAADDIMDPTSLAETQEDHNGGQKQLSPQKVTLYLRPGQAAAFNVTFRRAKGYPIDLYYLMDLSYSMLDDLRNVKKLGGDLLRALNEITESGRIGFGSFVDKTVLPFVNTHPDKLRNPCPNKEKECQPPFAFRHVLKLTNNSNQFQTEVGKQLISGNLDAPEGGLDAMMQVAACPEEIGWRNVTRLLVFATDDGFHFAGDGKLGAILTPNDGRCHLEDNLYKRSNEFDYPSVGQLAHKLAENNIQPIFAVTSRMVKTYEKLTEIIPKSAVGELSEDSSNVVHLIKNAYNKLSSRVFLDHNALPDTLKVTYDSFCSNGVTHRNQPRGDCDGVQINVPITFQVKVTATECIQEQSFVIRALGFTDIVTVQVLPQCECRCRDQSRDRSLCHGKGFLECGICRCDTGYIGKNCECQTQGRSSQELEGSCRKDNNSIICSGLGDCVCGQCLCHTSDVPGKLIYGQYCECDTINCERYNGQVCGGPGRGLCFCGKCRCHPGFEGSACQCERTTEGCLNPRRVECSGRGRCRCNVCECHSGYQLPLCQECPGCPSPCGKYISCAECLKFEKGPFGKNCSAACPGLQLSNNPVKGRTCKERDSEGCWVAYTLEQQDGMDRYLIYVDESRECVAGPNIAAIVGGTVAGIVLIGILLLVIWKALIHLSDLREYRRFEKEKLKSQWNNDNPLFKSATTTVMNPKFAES
Ecoli tolC = E. coli tolC mutant growth inhibition | AID 573 | E. coli BW25113 tolC mutant growth, OD615 | growth inhibition, % at 10 µM (by protocol) | hit rate 2.2% among 65,000;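 active = growth inhibition at or above a cutoff equal to the mean over every tested compound plus 3 SD, cut at about 60% in these data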;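 also: growth measured after 20 h incubation at 37 °C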
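Assay system: tolC-deleted E. coli BW25113. Medium: kanamycin-containing LB broth (50 µg/mL). Dosing: 10 µM final, single dose. Timing: bacterial growth with compound for 20 h at 37 °C. Detection: A615 absorbance measurement. Read-out basis: growth inhibition in percent.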
Mac1 fbg inh = CD11b/CD18-fibrinogen binding inhibition; P05107+P11215; K562 CD11b/CD18 adhesion to fibrinogen, ATPlite luminescence; Mn2+ added to activate the integrin; inhibition, % at 10 µM; hit rate 0.54% among 93,000; AID 1497;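 active = primary inhibition of 50% or more at 10 µM, then 40% or more on retest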
Numbers stand for hits; – = inactive; · = not tested or not shown. Many of the other results were omitted from the sample, so hits are more common in it than they were.

SMILES | Phagocyt inh | Ecoli WT expand | Mac1 fbg enh | Ecoli tolC | Mac1 fbg inh
COc1ccc(C(=O)CSc2nnc(CN3CCCCC3)n2-c2ccc(Cl)cc2)cc1OC | – | · | · | · | ·
CC(C)(C)OC(=O)N1CCC[C@H]1c1nnc(SCc2ccc(Cl)cc2Cl)o1 | – | – | – | 88.7 | –
N#CC(C#N)=c1ccc2c(c1)N1C3=C(CCCC3)CC3CCCCC31N=2 (centres undefined) | – | – | – | 82.5 | –
Cc1ccc(S(=O)(=O)NCCOc2nc(N3CCOCC3)nc(N3CCOCC3)n2)cc1 | – | – | – | · | –
CC(C)C(c1nnnn1C1CCCC1)N1c2ccccc2CC1C (centres undefined) | – | – | – | 74 | –
O=[N+]([O-])c1ccc(O)c(/C=N/n2cnc3ccccc32)c1 | – | · | – | · | 104
CC(C)C(c1nnnn1C1CCCCC1)N1CCc2ccccc21 (centres undefined) | – | – | – | · | –
CCc1ccc(CNC(=O)c2cc3c(C)nc4ccccc4c3o2)cc1 | – | – | – | · | 94
CC(C)(C)c1csc(NC(=O)c2ccc(Cl)s2)n1 | – | – | – | 100 | –
CCOc1cc(/C=N/NC(=O)CNc2ccc(C)cc2)ccc1OC(=O)c1ccccc1 | 174 | – | – | · | –
CC1CCc2sc3nc(NCc4ccco4)n4ncnc4c3c2C1 (centres undefined) | – | – | – | – | –
Cc1ccc(S(=O)(=O)N(C(=O)c2ccncc2)c2ccc(OC(=O)c3ccncc3)c3ccccc23)c(C)c1 | – | – | – | · | 72
CCCCCCC(=O)N1CCC(c2nc3c(nnn3Cc3ccccc3Cl)c(=O)[nH]2)CC1 | – | – | – | 100 | –
Cc1ccc(-c2nnn(CC(=O)N(Cc3cccs3)C(C(=O)NC(C)(C)C)c3ccco3)n2)o1 (centres undefined) | – | – | – | 68.6 | –
CCOc1ccccc1/C=C(/NC(=O)c1ccccc1)C(=O)NC(C)c1ccccc1 (centres undefined) | – | · | · | · | ·
COC(=O)Oc1ccc(/C=N/NC(=O)CSCc2ccccc2Br)cc1OC | – | – | – | · | 54.0
CCOC(CNc1c([N+](=O)[O-])c(=O)n(C)c(=O)n1C)OCC | – | · | · | · | ·
O=C(CSc1nnnn1C1CCCCC1)Nc1cccc(NC(=O)c2ccco2)c1 | – | – | · | 73 | ·
CC(=O)c1c(O)cc(C)n(Nc2nc(C)cc(C)n2)c1=O | – | – | – | 72.7 | –
CCC(C)NC(=O)CCSc1ccc(C)cc1 (centres undefined) | – | · | · | · | ·
O=C1C2CCCN2c2ccc(S(=O)(=O)N3CCOCC3)cc2N1Cc1ccccc1F (centres undefined) | · | – | · | · | ·
CCOC(=O)c1c(NC(=O)CCc2ccc(CC)o2)sc(C)c1C | – | – | – | · | –
COc1cccc(N2CC(=O)N(NC(=O)CSc3nc(C)cc(C)c3C#N)CC2=O)c1 | – | · | · | · | ·
N#Cc1c(-c2ccccc2)nc(-c2ccccc2)[nH]c1=O | – | – | – | · | 52
COc1ccc(NS(=O)(=O)c2ccc3oc(Nc4ccc5c(c4)OCCO5)nc3c2)cc1 | – | – | · | 79 | ·
SMILES | Phagocyt inh | Ecoli WT expand | Mac1 fbg enh | Ecoli tolC | Mac1 fbg inh
CSc1c(CC(=O)Nc2ccccc2C(F)(F)F)n(Cc2ccccc2)c2ccccc12 | – | · | · | · | ·
Cc1cc(C)n(-c2nc3ccccc3nc2N2CCC(C)CC2)n1 | – | – | – | · | –
CC(C)C(=O)Nc1cccc(NC(=O)c2ccc(Cl)cc2Cl)c1 | – | · | · | · | ·
CN1CCc2nc3sc(C(=O)C45CC6CC(CC(C6)C4)C5)c(N)c3cc2C1 | – | – | 117.7 | · | –
Cc1ccc2nc(-c3cccc(N)c3)oc2c1 | – | – | – | · | 59
CC(C)(C)OC(=O)N1CCC[C@H]1c1nnc(SCc2ccccc2Cl)o1 | – | – | – | – | –
Cc1ccc2c(c1)c1c3n2CCN(C(=O)CN2CCN(C)CC2)C3CCC1 (centres undefined) | – | – | – | – | –
Cc1cccc(-n2c(SCC(=O)N3CC(=O)Nc4ccccc43)nc3ccccc3c2=O)c1C | – | · | – | · | –
Cc1cccc(N2CCN(C(=O)c3cc4n(n3)C(C(F)(F)F)CC(c3ccco3)N4)CC2)c1C (centres undefined) | – | – | – | 74 | –
CC(=O)Nc1ccc(-c2cn3cc(C)ccc3n2)cc1 | – | · | · | · | ·
COc1ccc(S(=O)(=O)N(Cc2cccs2)C2CCCC2)cc1 | – | – | – | 66 | ·
CN(C1CCCCC1)S(=O)(=O)c1ccc(NC(=O)c2ccc(Br)o2)cc1 | – | – | – | 70 | –
Clc1ccc2nc(N3CCNCC3)nc(-c3ccccc3)c2c1 | – | 55.0 | – | – | –
O=S(=O)(Nc1ccc2nc(-c3ccc(Br)o3)[nH]c2c1)c1ccccc1 | · | – | · | – | ·
Cc1ccc(CN2CCN(/N=C/c3cc(Br)cc(Br)c3O)CC2)c(C)c1 | – | · | – | · | –
COC(=O)c1[nH]c2cc(OC)ccc2c1NC(=O)CCN1CCN(c2ccccc2)CC1 | – | – | – | · | –
O/N=C1/CCc2nonc2/C1=N/O | – | 52 | – | – | –
CCOC(=O)C1=C(C)OC(N)=C(C#N)C1c1ccsc1 (centres undefined) | – | – | – | – | –
O=C(CCc1ccc(S(=O)(=O)N2CCOCC2)cc1)Nc1nc(COc2ccccc2)cs1 | – | – | – | · | 87.4
CCCCCCN1C2=NCCN2c2ccccc21 | – | – | – | · | –
COc1ccccc1NS(=O)(=O)c1ccc(NC(=O)CCNC(=O)c2ccco2)cc1 | – | – | 68 | – | –
O=C(O)CCc1ccc(-c2cccs2)n1NC(=O)c1ccc(Cl)cc1 | 79 | – | – | – | –
CCc1cc(-c2[nH]ncc2-c2ccc3c(c2)OCO3)c(O)cc1O | – | · | – | 100 | 70
COC(=O)CNC(c1ccccc1Cl)c1cc(Br)ccc1NS(=O)(=O)c1ccc(C)cc1 (centres undefined) | – | · | · | · | ·
O=C(CCC1CCCC1)Nc1nnc(-c2ccc3c(c2)OCO3)s1 | – | · | · | · | ·
SMILES | Phagocyt inh | Ecoli WT expand | Mac1 fbg enh | Ecoli tolC | Mac1 fbg inh
Cc1ccc2c(c1)c1c(n2CC(O)Cn2c(C)nc3ccccc32)C(=O)CCC1 (centres undefined) | – | – | – | – | –
CCOc1cc(/C=C2/C(=N)N3OC(C)=CC3=NC2=O)ccc1OCCOc1ccccc1 | – | – | – | · | –
CC(C)=NOc1nc(N(C)C)nc(N(C)C)n1 | – | · | · | · | ·
CCN(CC)c1ccc(NC(=O)CSc2nc3ccccc3c(=O)n2-c2cc(S(=O)(=O)N(C)C)ccc2C)cc1 | – | · | · | · | ·
CCCCc1c(O)c2ccccc2[nH]c1=O | – | – | – | – | –
CC(C)=N/N=C1/NC(=O)C(CC(=O)Nc2cc(Cl)ccc2C)S1 (centres undefined) | – | · | · | · | ·
CCOc1cc(/C=N/NC(N)=O)ccc1OC(=O)c1ccc(C)cc1 | · | – | – | · | –
N#C/C(=N\Nc1ccc(Cl)cc1)C(=O)c1ccccc1 | – | – | – | · | 94.3
N/N=C(\c1ccccc1)C12CN3CN(CN(C3)C1)C2 | – | · | · | · | ·
CCCCOC(=O)c1ccc(NC(C)=O)cc1 | – | – | – | – | –
COc1ccc(/C(O)=C2\C(=O)C(=O)N(CC3CCCO3)C2c2cc(OC)ccc2OC)cc1 (centres undefined) | – | – | – | 100 | –
